Bioassay records from PubChem.
APP 5'UTR act: APP 5'UTR luciferase reporter activation. SH-SY5Y APP 5'UTR luciferase reporter, luminescence; zero percent = DMSO vehicle wells. activation, % at 2 µM. 190,000 compounds, 1% hits;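 active means activation above a set limit, based on mean plus 3 SD of controls, cut at about 140% in these data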
STAT1 act-1: increases IFN-gamma driven STAT1 reporter signal. NIH 3T3 STAT1-luciferase reporter, luminescence; 100% = IFN-gamma alone, no compound. activation (% of control), % at 5.5 µM. 200,000 compounds, 2.6% hits;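 active means activation above the screen-wide mean activation plus 3 SD, cut at about 130% in these data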;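 further: raw ratio to IFN-gamma control signal so 100% means no change and 0% no light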
NF-kB expr up: compounds increasing NF-kB expression in human neuronal cells | NF-kB reporter expression; active compounds read high | fold change at 12.5 µM | 190,000 compounds, 1.6% hits | AID 1239; in the data active means fold change above about 3.3
STAT3 act-1: STAT3 signaling activation; U3A cells, IL-6 STAT3-luciferase reporter, luminescence; 100% = signal with IL-6 EC80 alone; activation (% of control), % at 5.6 µM; 190,000 compounds, 0.91% hits;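 active means activation above the screen-wide mean of compound activation plus 3 SD, cut at about 130% in these data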;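 further: 0% = background luminescence of wells with medium and substrate only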
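Material: STAT3-luciferase reporter U3A cells; Probe or stimulus: IL-6 (33 ng/mL); Incubation: compound pre-incubation 1 h before IL-6, then 6 h stimulation at 37 °C; Technique: luminescence from STAT3-driven luciferase reporter; Evaluation: % activation versus median of IL-6-stimulated wells; Controls: IL-6-only high control.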
STAT1 inh: STAT1 signaling inhibition | NIH 3T3 STAT1-luciferase reporter, IFN-gamma, luminescence | inhibition, % at 5.5 µM | 200,000 compounds, 0.35% hits | AID 920;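 active means inhibition above a set limit, the mean inhibition across all tested compounds plus 3 SD, cut at about 34% in these data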;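 further: 0% = IFN-gamma with DMSO and 100% = IFN-gamma with 300 µM nifuroxazide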
Pf gamet viab: inhibitors of late stage P. falciparum gametocyte viability. P. falciparum stage V gametocytes, ATP luminescence, 24 h. inhibition, % at 10.9 µM. 150,000 compounds, 0.065% hits;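 active means inhibition above the mean plus 3 SD of compounds within the control limits, set per campaign, cut at about 38% in these data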;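 further: 0% = DMSO wells and 100% = medium only without gametocytes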
STAT3 act-2: confirmation of STAT3 signaling activators | shares compounds with STAT3 act-1 | U3A STAT3-luciferase reporter, IL-6 potentiation, luminescence; U3A cells lack STAT1; 100 means same as IL-6 alone | potentiation (% of control), % at 5.7 µM | 1,200 compounds, 64% hits | AID 1267;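 active means percent activation of the STAT3 luciferase reporter above a set limit taken from the earlier primary screen, cut at about 130% in these data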;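 further: 0% = background signal of medium plus substrate and 100% = median of IL-6 with DMSO wells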
NFkB act 2: activates NF-kappaB, counter-screen to STAT3 activators. shares compounds with STAT3 act-1. human cells, NF-kappaB reporter activation. activation (% of control), % at 5.7 µM. 1,200 compounds, 11% hits; in the data active means activation above about 120%;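 further: reporter induced by TNF-alpha stimulation; 100% = median of stimulated DMSO wells and 0% = no signal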
STAT1 act-2: counter-screen for STAT3 activators: STAT1 activation; activation (% of control), % at 5.7 µM; shares compounds with STAT3 act-1; NIH 3T3 STAT1-luciferase reporter, IFN-gamma, luminescence; 1,200 compounds, 13% hits;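 active means activation above the solvent-only control well mean plus 3 SD, set per screening run, cut at about 120% in these data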;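 further: 100% = IFN-gamma with DMSO median signal so 100% means no change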
* marks the source's active call; other numbers are inactive results. Compounds with a hit are over-represented: about 3.9% of the library has one in this group of screens.

`Oc1ccccc1/C=C/c1noc(-c2ccccc2O)n1` gave APP 5'UTR act 113, STAT1 act-1 120, NF-kB expr up 1.1, STAT3 act-1 142*, STAT1 inh -23, Pf gamet viab 7, STAT3 act-2 169*, NFkB act 2 101 and STAT1 act-2 102.
For COc1ccc(N/N=C(/C(C)=O)N2CCCc3ccccc32)cc1 the results were Pf gamet viab -6.
`N#Cc1c(Cl)c(Cl)c2nnc(-c3ccc(Br)cc3)n2c1Cl` gave APP 5'UTR act -1, STAT1 act-1 92, NF-kB expr up 1.2, STAT3 act-1 154*, STAT1 inh 8, STAT3 act-2 152*, NFkB act 2 106 and STAT1 act-2 95.
`Cc1ccccc1N1CCN(Cc2c[nH]c3ccccc23)CC1` gave APP 5'UTR act -15, STAT1 act-1 95, NF-kB expr up 1.5, STAT3 act-1 143*, STAT1 inh 6, STAT3 act-2 137*, NFkB act 2 99 and STAT1 act-2 96.
Cn1nc(-c2ccc(Cl)cc2)c2cc(C(=O)NCCCN3CCCC3)sc21 was read as APP 5'UTR act 10, STAT1 act-1 97, NF-kB expr up 1.2, STAT3 act-1 166*, STAT1 inh 3, STAT3 act-2 155*, NFkB act 2 108 and STAT1 act-2 98.
`COc1cccc(C(=O)NC(=S)Nc2ccccc2N2CCCC2)c1` gave APP 5'UTR act -17, STAT1 act-1 100, NF-kB expr up 1, STAT3 act-1 147*, STAT1 inh -1, Pf gamet viab -7, STAT3 act-2 141*, NFkB act 2 106 and STAT1 act-2 93.
`Cc1ccc(C(=O)NCCC(=O)Nc2ccccc2C)cc1` gave Pf gamet viab -3.
`O=C1[C@H]2[C@@H](c3ccc(F)cc3)N3C(=O)N(c4ccc(Br)cc4)C(=O)[C@@]3(Cc3ccccc3)[C@H]2C(=O)N1C1CCCCC1` gave Pf gamet viab 12.
COc1ccc(Cl)cc1NC(=O)c1[nH]nc(OC)c1[N+](=O)[O-] was read as APP 5'UTR act -1, STAT1 act-1 93, NF-kB expr up 0.83, STAT3 act-1 144*, STAT1 inh 5, Pf gamet viab 10, STAT3 act-2 140*, NFkB act 2 96 and STAT1 act-2 95.
Screening CCOc1ccc(NC(=O)CN(c2ccc(OC)cc2)S(C)(=O)=O)cc1 returned APP 5'UTR act 35, STAT1 act-1 121, NF-kB expr up 2.1, STAT3 act-1 116, STAT1 inh -23 and Pf gamet viab 0.
`COc1ccccc1CN=c1c([N+](=O)[O-])nn(-c2ccc3c(c2)OCCO3)n1O` gave APP 5'UTR act 33, STAT1 act-1 108, NF-kB expr up 1.8, STAT3 act-1 102, STAT1 inh -9 and Pf gamet viab -1.
For Cc1ccc(S(=O)(=O)n2cccc2C)cc1 the results were Pf gamet viab 6.
Screening S=C(NCC1COc2ccccc2O1)Nc1ccccc1 (stereo not given) returned APP 5'UTR act 14, STAT1 act-1 98, NF-kB expr up 1.2, STAT3 act-1 94 and STAT1 inh 3.
CCOC(=O)C(=O)Cc1nc2ccccc2s1 was read as Pf gamet viab 15.
For Oc1cccc(C2c3[nH]c4ccccc4c3CCN2Cc2ccoc2)c1 (stereo not given) the results were APP 5'UTR act 7, STAT1 act-1 90, NF-kB expr up 1.2, STAT3 act-1 138*, STAT1 inh 8, Pf gamet viab -18, STAT3 act-2 137*, NFkB act 2 102 and STAT1 act-2 94.
Screening O=C(COC(=O)Cc1c[nH]c2ccccc12)Nc1cccc2ccccc12 returned APP 5'UTR act 4, STAT1 act-1 85, NF-kB expr up 1.2, STAT3 act-1 112 and STAT1 inh 16.
Screening CN(C)S(=O)(=O)N1CCc2ccccc21 returned APP 5'UTR act -10, STAT1 act-1 100, NF-kB expr up 1.1, STAT3 act-1 146*, STAT1 inh -2, Pf gamet viab 6, STAT3 act-2 133, NFkB act 2 102 and STAT1 act-2 101.
`O=C(Nc1ccccc1)c1ccc2ccccc2n1` gave APP 5'UTR act 179*, STAT1 act-1 123, NF-kB expr up 6.6*, STAT3 act-1 153*, STAT1 inh -25, STAT3 act-2 188*, NFkB act 2 141* and STAT1 act-2 176*.
Screening CC(Oc1ccccc1)C(=O)Nc1ccccc1O (stereo not given) returned APP 5'UTR act -11, STAT1 act-1 97, NF-kB expr up 3, STAT3 act-1 137*, STAT1 inh 3, Pf gamet viab -19, STAT3 act-2 122, NFkB act 2 104 and STAT1 act-2 100.
For Cc1c(C(=O)Nc2ccc(Cl)cn2)oc2ccccc12 the results were APP 5'UTR act -2, STAT1 act-1 106, NF-kB expr up 2, STAT3 act-1 195*, STAT1 inh -14, STAT3 act-2 197*, NFkB act 2 134* and STAT1 act-2 138*.
Screening CCn1c(SCc2nc3ccccc3s2)nnc1-c1ccccc1 returned APP 5'UTR act 33, STAT1 act-1 116, NF-kB expr up 1.3, STAT3 act-1 171*, STAT1 inh -18, STAT3 act-2 145*, NFkB act 2 117 and STAT1 act-2 134*.
COc1ccc(-c2nc(CCl)cs2)cc1 was read as APP 5'UTR act 4, STAT1 act-1 118, NF-kB expr up 2.4, STAT3 act-1 95, STAT1 inh -18 and Pf gamet viab 25.
Screening CCN(CC)S(=O)(=O)c1cc(NC(=O)C(C)N2CCc3ccccc32)ccc1C (stereo not given) returned APP 5'UTR act -7, STAT1 act-1 91, NF-kB expr up 0.97, STAT3 act-1 142*, STAT1 inh 8, Pf gamet viab -6, STAT3 act-2 141*, NFkB act 2 107 and STAT1 act-2 105.
`COC(=O)c1cc2c(ccc3ccccc32)oc1=O` gave Pf gamet viab 20.
